From ChEMBL document CHEMBL3526119, “Effect of the CYP2C8 genotype on the pharmacokinetics and pharmacodynamics of repaglinide” (Drug Metab Dispos, 2011)

Columns and labels:
Assay type in all cases: ADME, organism-based
Conditions in all cases: in vivo
[1] = system: Homo sapiens; assay: Drug excretion in healthy white human with SLCO1B1 521CC/CYP2C8*3/*3 combined genotype treated with 2 mg, po repaglinide
Procedure, shortened: (§1)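 Urine was collected before a single 2 mg oral dose and over 0–4, 4–8, 8–12, 12–16 and 16–24 h. Metabolites M1 and M4 were measured by LC-MS/MS. With no reference standards, amounts were expressed in arbitrary units as the peak area ratio to diclofenac internal standard. Ae0-24h is the sum of amounts over the collection periods.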

[2] = system: Homo sapiens; assay: Drug excretion in healthy white human with SLCO1B1 521CC/CYP2C8*1/*3 combined genotype treated with 2 mg, po repaglinide; procedure, shortened: as §1
[3] = system: Homo sapiens; assay: Drug excretion in healthy white human with SLCO1B1 521TC/CYP2C8*1/*3 combined genotype treated with 2 mg, po repaglinide; procedure, shortened: as §1
[4] = system: Homo sapiens; assay: Drug excretion in healthy white human with SLCO1B1 521TC/CYP2C8*1/*1 combined genotype treated with 2 mg, po repaglinide; procedure, shortened: as §1
[5] = system: Homo sapiens; assay: Drug excretion in healthy white human with SLCO1B1 521TT/CYP2C8*3/*3 combined genotype treated with 2 mg, po repaglinide; procedure, shortened: as §1
[6] = system: Homo sapiens; assay: Drug excretion in healthy white human with SLCO1B1 521TC/CYP2C8*3/*3 combined genotype treated with 2 mg, po repaglinide; procedure, shortened: as §1
[7] = system: Homo sapiens; assay: Drug excretion in healthy white human with SLCO1B1 521TT/CYP2C8*1/*3 combined genotype treated with 2 mg, po repaglinide; procedure, shortened: as §1
[8] = Drug excretion in healthy white human urine with CYP2C8*3/*3 genotype at 2 mg, po up to 24 hrs; procedure, shortened: as §1
[9] = system: Homo sapiens; assay: Drug excretion in healthy white human urine at 2 mg, po up to 24 hrs; procedure, shortened: as §1
[10] = Drug excretion in healthy white human urine with CYP2C8*1/*1 genotype at 2 mg, po up to 24 hrs; procedure, shortened: as §1
[11] = Drug excretion in healthy white human urine with CYP2C8*1/*3 genotype at 2 mg, po up to 24 hrs; procedure, shortened: as §1
[12] = system: Homo sapiens; assay: Drug excretion in healthy white human with SLCO1B1 521TT/CYP2C8*1/*1 combined genotype treated with 2 mg, po repaglinide; procedure, shortened: as §1

Structure (SMILES)	Ae [1] [a.u.]	Ae [2] [a.u.]	Ae [3] [a.u.]	Ae [4] [a.u.]	Ae [5] [a.u.]	Ae [6] [a.u.]	Ae [7] [a.u.]	Ae [8] [a.u.]	Ae [9] [a.u.]	Ae [10] [a.u.]	Ae [11] [a.u.]	Ae [12] [a.u.]
CCOc1cc(CC(=O)N[C@@H](CC(C)C)c2ccccc2N2CCCC(O)C2)ccc1C(=O)O (some centres undefined)	268.6	155.1	197.8	191.7	79.4	471.7	226.4	336.7	217.8	184.2	212.4	181.7
CCOc1cc(CC(=O)N[C@@H](CC(C)C)c2ccccc2N)ccc1C(=O)O	29.1	41.4	33.3	39.9	53.1	52.8	47.5	53.3	48.3	52.8	42.6	57
